The target in assay [1] is T1, Autotaxin (Homo sapiens, UniProt Q13822). Nature of the assay: Inhibition of C-terminal FLAG tagged human recombinant ATX expressed in insect sf9 cells using FS-3 as substrate measured every 2 mins for 60 mins by FRET assay. The essentials: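 Dose response over 0.03 to 30 μM compound, 10 nM human FLAG-fusion ATX, 1 μM FS-3 in pH 8.0 Tris/BSA assay buffer. Fluorescence at 485/520 nm every 2 min for 60 min at 37 °C, normalized to no-ATX and no-compound controls. IC50 by non-linear regression. Triplicate.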

For assay [2], the target named is T2, Glycerophosphocholine cholinephosphodiesterase ENPP6 (Homo sapiens) (UniProt Q6UWR7).
T2 sequence (whole entry): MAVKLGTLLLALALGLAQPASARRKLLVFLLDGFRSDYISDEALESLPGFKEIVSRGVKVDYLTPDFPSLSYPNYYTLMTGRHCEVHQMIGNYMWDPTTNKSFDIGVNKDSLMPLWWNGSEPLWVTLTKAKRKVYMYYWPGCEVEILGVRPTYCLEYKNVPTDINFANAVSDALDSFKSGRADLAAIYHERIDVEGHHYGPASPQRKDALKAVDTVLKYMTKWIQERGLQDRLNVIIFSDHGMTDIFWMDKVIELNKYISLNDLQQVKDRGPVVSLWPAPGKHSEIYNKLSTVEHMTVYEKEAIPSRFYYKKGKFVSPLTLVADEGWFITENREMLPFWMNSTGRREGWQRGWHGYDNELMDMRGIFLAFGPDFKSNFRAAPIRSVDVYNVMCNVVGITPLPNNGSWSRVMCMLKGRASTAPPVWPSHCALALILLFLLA
The assay is described as follows: Inhibition of C-terminal FLAG tagged human recombinant NPP6 expressed in insect sf9 cells assessed as remaining enzyme activity response at 10 uM using pNPPC as substrate measured every 2 mins for 1 hr by […]. Put shortly:
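Final 10 nM human FLAG-fusion NPP6, 10 μM compound, 10 μM pNPPC in 500 mM NaCl, 100 mM Tris-HCl, 0.05% Triton X-100, pH 9. A405 at 37 °C every 2 min for 1 h. Background absorbance subtracted. Mean percent response relative to enzyme-only control (no-enzyme = 0%). Triplicate.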

For assay [3], the target named is T3, Ectonucleotide pyrophosphatase/phosphodiesterase family member 7 (Homo sapiens) (UniProt Q6UWV6).
T3 sequence (whole entry): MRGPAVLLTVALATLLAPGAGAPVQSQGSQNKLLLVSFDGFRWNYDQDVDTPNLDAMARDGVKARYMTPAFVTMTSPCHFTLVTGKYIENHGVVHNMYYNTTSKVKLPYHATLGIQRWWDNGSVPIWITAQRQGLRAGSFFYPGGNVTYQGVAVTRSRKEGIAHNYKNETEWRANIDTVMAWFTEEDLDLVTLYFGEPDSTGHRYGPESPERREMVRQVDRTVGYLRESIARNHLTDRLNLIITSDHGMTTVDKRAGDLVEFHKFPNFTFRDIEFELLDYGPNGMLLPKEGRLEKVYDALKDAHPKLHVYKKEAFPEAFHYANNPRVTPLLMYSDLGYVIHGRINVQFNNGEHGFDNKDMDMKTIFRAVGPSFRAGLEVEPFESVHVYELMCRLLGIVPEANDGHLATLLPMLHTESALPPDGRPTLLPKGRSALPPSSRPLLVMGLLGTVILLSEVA
Nature of the assay: Inhibition of C-terminal FLAG tagged human recombinant NPP7 expressed in insect sf9 cells assessed as remaining enzyme activity response at 10 uM using pNPPC as substrate measured every 2 mins for 1 hr by […]. The essentials:
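Human FLAG-fusion NPP7 (10 nM final) with 10 μM compound and 10 μM pNPPC in 50 mM Tris-HCl, 150 mM NaCl, 10 mM taurocholate, pH 8. Absorbance at 405 nm, 37 °C, every 2 min for an hour. Background subtracted. Mean percent of enzyme-only response (no-enzyme = 0%). Triplicate.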

In assay [4] the target is T1, Autotaxin. The assay is described as follows: Inhibition of C-terminal FLAG tagged human recombinant ATX expressed in insect sf9 cells at 10 uM using FS-3 as substrate measured every 2 mins for 60 mins by FRET assay. Put shortly:
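10 μM compound with 10 nM human FLAG-fusion ATX in pH 8.0 Tris buffer (30 μM BSA, 1 mM CaCl2, 1 mM MgCl2, 5 mM KCl, 140 mM NaCl) and 1 μM FS-3. Fluorescence at ex 485/em 520 nm read every 2 min for 60 min at 37 °C. Normalized to no-ATX (0%) and ATX without compound (100%). Triplicate.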

For assay [5], the target named is T1, Autotaxin. Nature of the assay: Inhibition of C-terminal FLAG tagged human recombinant ATX expressed in insect sf9 cells at 10 uM using pNP-TMP as substrate measured every 2 mins for 60 mins by absorbance.
The target in assay [6] is T1, Autotaxin. Nature of the assay: Inhibition of C-terminal FLAG tagged human recombinant ATX expressed in insect sf9 cells using pNP-TMP as substrate measured every 2 mins for 60 mins by absorbance. Put shortly:
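Dose response 0.03 to 30 μM compound against 10 nM human FLAG-fusion ATX with 1 mM pNP-TMP in pH 8.0 Tris/BSA buffer. A405 every 2 min for 60 min at 37 °C, normalized to no-enzyme and uninhibited controls. IC50 by non-linear regression. Triplicate.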

The target in assay [7] is Lysophosphatidic acid receptor 2 (Mus musculus) (UniProt Q9JL06). Nature of the assay: Potentiation of LPA induced activity at LPA receptor 2 in double knockout MEF assessed as calcium mobilization at 0.01 to 10 uM after 30 mins in presence of BSA by Fura-2AM based fluorescence analysis. The assay is classed as functional, cell-based.
For assay [8] the target is unchanged. Nature of the assay: Agonist activity at LPA receptor 2 in double knockout MEF assessed as calcium mobilization after 30 mins by fluorescence analysis. It counts as functional, cell-based.
Assay [9] concerns the target Lysophosphatidic acid receptor 5 (Homo sapiens) (UniProt Q9H1C0). Nature of the assay: Antagonist activity at LPA receptor 5 (unknown origin) assessed as inhibition of LPA induced calcium mobilization at 0.01 to 10 uM after 30 mins by fluorescence analysis. It counts as functional.
Assay [10] deals with Lysophosphatidic acid receptor 2 (Mus musculus) (UniProt Q9JL06). The assay is described as follows: Antagonist activity at LPA receptor 2 in double knockout MEF assessed as inhibition of LPA induced calcium mobilization at 0.01 to 10 uM after 30 mins by fluorescence analysis. The assay is classed as functional, cell-based.
The target in assay [11] is T1, Autotaxin. Nature of the assay: Potency index, ratio of IC50 for GRI392104 to IC50 for test compound for inhibition of C-terminal FLAG tagged human recombinant ATX expressed in insect sf9 cells using FS-3 as substrate measured every 2 mins for 60 mins by FRET assay.
Assay [12] deals with Lysophosphatidic acid receptor 4 (Homo sapiens) (UniProt Q99677). Nature of the assay: Antagonist activity at LPA receptor 4 (unknown origin) assessed as inhibition of LPA induced calcium mobilization at 0.01 to 10 uM after 30 mins by fluorescence analysis. It counts as functional.
Assay [13] shares this target. The assay is described as follows: Agonist activity at LPA receptor 4 (unknown origin) assessed as calcium mobilization after 30 mins by fluorescence analysis. The assay is classed as functional.
Assay [14] addresses T4, Lysophosphatidic acid receptor 3 (Homo sapiens) (UniProt Q9UBY5).
T4 sequence (whole entry): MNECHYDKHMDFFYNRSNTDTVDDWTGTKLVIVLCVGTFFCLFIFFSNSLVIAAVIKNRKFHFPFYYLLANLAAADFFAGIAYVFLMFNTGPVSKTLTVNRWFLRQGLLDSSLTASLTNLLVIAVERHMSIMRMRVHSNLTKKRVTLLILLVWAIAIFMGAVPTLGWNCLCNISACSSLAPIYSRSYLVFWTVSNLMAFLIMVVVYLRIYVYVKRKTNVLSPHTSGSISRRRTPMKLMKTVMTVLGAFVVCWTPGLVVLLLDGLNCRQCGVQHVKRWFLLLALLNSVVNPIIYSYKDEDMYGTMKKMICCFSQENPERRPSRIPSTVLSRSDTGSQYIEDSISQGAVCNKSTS
The assay is described as follows: Antagonist activity at LPA receptor 3 (unknown origin) assessed as inhibition of LPA induced calcium mobilization at 0.01 to 10 uM after 30 mins by fluorescence analysis. The assay is classed as functional.

In assay [15] the target is T4, Lysophosphatidic acid receptor 3 (Homo sapiens). The assay is described as follows: Agonist activity at LPA receptor 3 (unknown origin) assessed as calcium mobilization after 30 mins by fluorescence analysis. The assay is classed as functional.
Assay [16] deals with Lysophosphatidic acid receptor 5 (Homo sapiens) (UniProt Q9H1C0). Nature of the assay: Agonist activity at LPA receptor 5 (unknown origin) assessed as calcium mobilization after 30 mins by fluorescence analysis. It counts as functional.
The target in assay [17] is Lysophosphatidic acid receptor 1 (Homo sapiens) (UniProt Q92633). The assay is described as follows: Agonist activity at LPA receptor 1 (unknown origin) assessed as calcium mobilization after 30 mins by fluorescence analysis. The assay is classed as functional.
Assay [18] shares this target. Nature of the assay: Antagonist activity at LPA receptor 1 (unknown origin) assessed as inhibition of LPA induced calcium mobilization at 0.01 to 10 uM after 30 mins by fluorescence analysis. It counts as functional.

Molecules are shown by their SMILES. pIC50: −log10 of the molar value. The source made the active and inactive calls. The calls are words filed in the database; no cut-off is given here.

Chain of Lysophosphatidic acid receptor 2 (Mus musculus) (Q9JL06 whole entry): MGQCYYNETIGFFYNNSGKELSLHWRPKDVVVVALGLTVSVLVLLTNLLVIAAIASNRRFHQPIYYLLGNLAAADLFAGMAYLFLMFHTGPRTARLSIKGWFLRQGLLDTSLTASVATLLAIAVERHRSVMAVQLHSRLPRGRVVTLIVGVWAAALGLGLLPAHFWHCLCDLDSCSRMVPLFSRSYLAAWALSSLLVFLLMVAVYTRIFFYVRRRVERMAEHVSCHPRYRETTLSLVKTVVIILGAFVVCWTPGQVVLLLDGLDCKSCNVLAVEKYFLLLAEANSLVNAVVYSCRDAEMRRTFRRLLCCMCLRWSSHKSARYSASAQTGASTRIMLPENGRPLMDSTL
Chain of Lysophosphatidic acid receptor 5 (Homo sapiens) (Q9H1C0 whole entry): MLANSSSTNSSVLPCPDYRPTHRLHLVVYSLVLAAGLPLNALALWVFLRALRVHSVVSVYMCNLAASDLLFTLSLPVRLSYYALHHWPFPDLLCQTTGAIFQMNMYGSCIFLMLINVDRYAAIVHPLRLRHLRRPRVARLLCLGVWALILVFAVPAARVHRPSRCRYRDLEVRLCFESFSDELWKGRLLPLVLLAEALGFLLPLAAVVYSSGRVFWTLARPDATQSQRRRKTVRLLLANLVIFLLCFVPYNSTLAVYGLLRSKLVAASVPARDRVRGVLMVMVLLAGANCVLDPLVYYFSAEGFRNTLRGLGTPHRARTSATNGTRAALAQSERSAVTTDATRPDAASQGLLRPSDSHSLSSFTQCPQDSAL
Chain of Lysophosphatidic acid receptor 1 (Homo sapiens) (Q92633 whole entry): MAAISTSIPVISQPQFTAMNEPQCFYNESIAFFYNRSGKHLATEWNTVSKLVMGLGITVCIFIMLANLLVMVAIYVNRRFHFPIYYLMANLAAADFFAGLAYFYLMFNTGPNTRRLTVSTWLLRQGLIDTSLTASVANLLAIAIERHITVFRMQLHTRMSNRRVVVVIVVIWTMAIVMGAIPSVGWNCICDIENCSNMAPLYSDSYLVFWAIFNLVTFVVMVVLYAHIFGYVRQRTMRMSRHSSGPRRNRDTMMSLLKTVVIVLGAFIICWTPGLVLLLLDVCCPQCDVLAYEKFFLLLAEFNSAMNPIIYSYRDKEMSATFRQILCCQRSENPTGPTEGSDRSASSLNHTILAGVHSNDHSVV
Chain of Lysophosphatidic acid receptor 4 (Homo sapiens) (Q99677 whole entry): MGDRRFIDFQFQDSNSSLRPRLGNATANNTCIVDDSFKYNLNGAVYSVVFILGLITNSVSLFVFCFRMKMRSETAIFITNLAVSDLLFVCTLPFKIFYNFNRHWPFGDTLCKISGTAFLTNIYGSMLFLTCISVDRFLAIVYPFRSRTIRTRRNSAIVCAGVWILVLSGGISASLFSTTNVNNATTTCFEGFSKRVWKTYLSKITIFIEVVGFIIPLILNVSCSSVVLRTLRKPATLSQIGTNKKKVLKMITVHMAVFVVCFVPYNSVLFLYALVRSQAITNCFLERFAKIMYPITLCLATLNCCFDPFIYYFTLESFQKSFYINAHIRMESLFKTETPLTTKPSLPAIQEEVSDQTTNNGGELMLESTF

For `O=C(COc1cc(Cl)cc(Cl)c1)N1CCN(c2ccc([N+](=O)[O-])cc2)CC1`, the pIC50 in [1] was 5.64. In addition, the Activity in assay [2] was determined as 95.8%; in assay [3], 93.1%. Besides, the inhibition in assay [4] was 63%; in assay [5], 20.4%.
On to `O=C(O)c1cccc(N2CCN(C(=O)COc3cccc(Cl)c3)CC2)c1`, for which the pIC50 in [1] was 5.59. Besides, the Activity in [2] was found to be 96.4%; in assay [3] it was 84.3%. In addition, the inhibition in [4] stood at 80%; in [5] it was 37.1%.
The corresponding values for `O=C(COc1ccc(Cl)cc1)N1CCN(c2ccc([N+](=O)[O-])cc2)CC1` are 5.66, 94%, 114%, 76% and 19.9%.
With `O=C(COc1ccc(Cl)cc1Cl)N1CCN(c2ccc([N+](=O)[O-])cc2)CC1`, the pIC50 in [1] was 5.43. The Activity turned out to be 92.2% in assay [2] and 103% in [3]. In addition, the inhibition in assay [4] is 51.8%.
Turning to `O=C(COc1ccc(C(F)(F)F)cc1)N1CCN(c2ccccc2[N+](=O)[O-])CC1`, the pIC50 in [1] is 5.33; in [6], 4.95. Moreover, the inhibition turned out to be 72.6% in assay [4] and 44.7% in assay [5].
For `O=C(COc1cc(Cl)cc(Cl)c1)N1CCN(c2cccc([N+](=O)[O-])c2)CC1`, the outcome in assay [7] was Active. The negative logarithm of the IC50 (pIC50) in assay [1] is 6.17; in assay [6], 5.05. Also, the outcome in [8], in assay [13], in assay [15], in assay [16] and in [17] was inactive. The Activity stood at 89.8% in assay [2] and 102% in assay [3]. Further, the inhibition entry in [9], in assay [10], in assay [12], in [14] and in [18] was “inactive” throughout. Besides, the Ratio IC50 in assay [11] was determined as 6. In addition, the inhibition in assay [4] is 84.3%; in assay [5], 52.1%.
In the case of `O=C(O)c1cccc(N2CCN(C(=O)COc3ccc(Cl)cc3)CC2)c1`, the negative-log IC50 (pIC50) in assay [1] was 5.43; in assay [6], 5.21. Besides, the Activity in [2] turned out to be 93.4%; in assay [3], 89.2%. Besides, the inhibition amounted to 79.8% in assay [4] and 56.6% in assay [5].
With `O=C(O)c1ccccc1N1CCN(C(=O)COc2ccc(C(F)(F)F)cc2)CC1`, in [1], the pIC50 was 5.74. The figures for the Activity in [2] and in assay [3] were 97.6% and 90.5%, respectively. Further, the inhibition in assay [4] is 89.1%; in assay [5] it was 43.7%.
The corresponding values for `O=C(CCCOc1ccc(Cl)cc1Cl)N1CCN(c2ccc([N+](=O)[O-])cc2)CC1` are 5.40, 92.2%, 86.3%, 65.5% and 27.7%.
Consider `O=C(COc1ccc(Cl)cc1Cl)N1CCN(c2cccc([N+](=O)[O-])c2)CC1`, for which the negative-log IC50 (pIC50) in [1] was 5.47. Also, the Activity amounted to 89.8% in assay [2] and 89.5% in [3]. Also, the inhibition in assay [4] was 73.2%; in [5], 7.3%.
The corresponding values for `O=C(O)c1cccc(N2CCN(C(=O)COc3ccc(Cl)cc3Cl)CC2)c1` are 5.68, 95.2%, 103%, 76.1% and 29.5%.
In the same order, the values of `O=C(O)c1ccccc1N1CCN(C(=O)COc2cc(Cl)cc(Cl)c2)CC1` are 5.66, 91%, 90.2%, 59.8% and 23.4%.
As for `O=C(COc1cc(Cl)cc(Cl)c1)N1CCN(c2ccccc2[N+](=O)[O-])CC1`, the values for the pIC50 in assay [1] and in assay [6] were 5.52 and 4.94, respectively. Also, the Activity in assay [2] came out at 93.4%; in [3], 99%. For the same compound, the inhibition was determined as 77.7% in assay [4] and 46.8% in assay [5].
On to `O=C(O)c1cccc(N2CCN(C(=O)COc3cccc(C(F)(F)F)c3)CC2)c1`, for which the negative-log IC50 (pIC50) in [1] is 5.66. The Activity in assay [2] was 89.2%; in assay [3] it was 87.3%. Moreover, the inhibition in assay [4] amounted to 67.1%; in [5], 37.9%.
In the case of `O=C(O)c1cccc(N2CCN(C(=O)COc3cc(Cl)cc(Cl)c3)CC2)c1`, the pIC50 in assay [1] was 5.14; in assay [6] it was 5.28. In addition, the inhibition in [4] stood at 54.6%; in assay [5], 56.2%.

The values above are taken from ChEMBL document CHEMBL4431364, “Discovery and synthetic optimization of a novel scaffold for hydrophobic tunnel-targeted autotaxin inhibition” (Bioorg Med Chem, 2016).
